The source made the active and inactive calls. No cut-off for these calls is given here.
Columns and labels:
[1] = target: T1, GABA-A receptor; anion channel (Mus musculus) (UniProt Q8BHJ7+P26048+Q8QZW7+P50571+Q9R0Y8+P22723+A2AMW3+P62812+Q9JLF1+P26049+P22933+Q9D6F4+P63080+P27681+P16305); experiment: (§1) Increase in [3H]flunitrazepam binding to GABA-A receptor in mouse embryo cortical neurons; type: protein-complex assay
Summary of the method: (§2)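 Intact mouse embryonic cortical neurons at 7-9 days in vitro, washed into HEPES buffer pH 7.3. Incubated 30 min at 25 °C with 1.3-2.0 nM [3H]flunitrazepam and steroid (1 nM-30 µM, DMSO <0.5% final). Nonspecific binding taken with 20 µM diazepam; 100 µM GABA as positive control. Data as % of control binding. EC50 from sigmoid fits of at least six concentrations in triplicate, 3-5 independent curves.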

[2] = target: T1, GABA-A receptor; anion channel (Mus musculus); experiment: Effect on GABA-A-induced 36chloride ion influx in mouse embryo cortical neurons at 10 uM relative to basal value; type: functional
Summary of the method: (§3)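 Primary cortical neurons from 16-day mouse embryos, cultured 7-9 days with 5 µM fluorodeoxyuridine/20 µM uridine to block glia. 45 min preincubation in Earle's salt solution pH 7.4 at 36.8 °C, then 10 min at room temperature. 7 s uptake of 36Cl (0.2-0.7 µCi/mL) with or without 5 µM GABA plus steroid. Basal uptake measured without GABA or steroid. Lysate counted by scintillation.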

Cortical neurone [3] = experiment: Loss of viability of cortical neuron at 100 uM after 24 hrs; type: functional, cell-based; conditions: Mus musculus
Summary of the method: (§4)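 Mouse embryonic cortical neuron cultures exposed to steroid at 10 µM for 72 h, or 100 µM for 24 or 72 h. MTT (250 µg/mL in HEPES buffer) for 15 min at 37 °C, formazan dissolved in 5% SDS and read at 560 nm. Expressed as % of untreated controls. Two independent experiments in triplicate.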

[4] = target: GABA-A receptor; anion channel; experiment: as §1; type: protein-complex assay; summary of the method: as §2
Cortical neurone [5] = experiment: Loss of viability of cortical neuron at 100 uM after 72 hrs; type: functional, cell-based; conditions: Mus musculus; summary of the method: as §4
Cortical neurone [6] = experiment: Loss of viability of cortical neuron at 10 uM after 72 hrs; type: functional, cell-based; conditions: Mus musculus; summary of the method: as §4
[7] = target: T1, GABA-A receptor; anion channel (Mus musculus); experiment: Effect on 36chloride ion influx in mouse embryo cortical neurons in absence of GABA-A at 10 uM relative to basal value; type: functional; summary of the method: as §3
[8] = target: GABA-A receptor; anion channel (Rattus norvegicus) (UniProt O09028+P15431+P18506+P18508+P19969+P20236+P23574+P23576+P28471+P28473+P30191+P62813+P63079+P63138+Q91ZM7+Q9ES14); experiment: Inhibition of [35S]TBPS binding to GABA-A receptor in Wistar rat brain membrane at 10 uM; type: cell membranes
Summary of the method: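 Whole-brain membranes from adult male Wistar rats in 20 mM KH2PO4/200 mM KCl, pH 7.4. Incubated 60 min at 37 °C with 2 nM [35S]TBPS, 1 µM GABA and steroid. Nonspecific binding defined with 200 µM picrotoxinin. Results expressed as % of DMSO controls.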

Compound | Activity [1] | Activity [2] | other results
CC(=O)[C@H]1CC[C@H]2[C@H]3C(=C4CC[C@@H](O)C[C@@]4(C)[C@H]3O)CC[C@]12C | inactive | 76% | 
CC(=O)[C@H]1CC[C@H]2[C@@H]3CC[C@H]4C[C@H](O)CC[C@]4(C)[C@H]3CC[C@]12C [BREXANOLONE] |  | 164% | Activity (Cortical neurone [3]): inactive; Log EC50 [4]: -6.06; Activity (Cortical neurone [5]): Active; Activity (Cortical neurone [6]): inactive
CC(=O)[C@H]1CC[C@H]2[C@@H]3C(=O)N[C@H]4C[C@H](O)CC[C@]4(C)[C@H]3CC[C@]12C | inactive | 81% | 
CC(=O)[C@H]1CC[C@H]2[C@@H]3CC[C@@H]4C[C@H](O)CC[C@]4(C)[C@H]3CC[C@]12C [ELTANOLONE] |  | 162% | Log EC50 [4]: -5.93
CC(=O)[C@H]1CC[C@H]2[C@@H]3C(=O)[C@H]4C[C@H](O)CC[C@]4(C)[C@H]3CC[C@]12C | inactive | 82% | 
CC(=O)[C@H]1CC[C@H]2[C@@H]3CC=C4C[C@H](O)CC[C@]4(C)[C@H]3CC[C@]12C |  | 131% | 
CC(=O)[C@H]1CC[C@H]2[C@@H]3[C@@H]4O[C@@]45C[C@H](O)CC[C@]5(C)[C@H]3CC[C@]12C | inactive | 103% | 
CC(=O)[C@H]1CC[C@H]2[C@@H]3[C@H]4O[C@]45C[C@@H](O)CC[C@]5(C)[C@H]3CC[C@]12C | inactive | 99% | 
CC(=O)[C@H]1CC[C@H]2[C@@H]3[C@H]4O[C@]45C[C@H](O)CC[C@]5(C)[C@H]3CC[C@]12C | inactive | 104% | 
CC(=O)[C@H]1CC[C@H]2[C@@H]3C[C@@H]4C[C@H](O)CC[C@]4(C)[C@H]3CC[C@]12C |  | 172% | Activity (Cortical neurone [3]): inactive; Log EC50 [4]: -6.03; Activity (Cortical neurone [6]): inactive; Activity [7]: 1.7%
CC(=O)[C@H]1CC[C@H]2[C@@H]3CN[C@H]4C[C@H](O)CC[C@]4(C)[C@H]3CC[C@]12C | inactive | 86% | 
CC(=O)[C@H]1CC[C@H]2[C@@H]3C[C@H]4C[C@H](O)CC[C@]4(C)[C@H]3CC[C@]12C |  | 199% | Activity (Cortical neurone [3]): inactive; Log EC50 [4]: -6.61; Activity (Cortical neurone [6]): inactive; inhibition [8]: 33%; Activity [7]: 1.7%
CC(=O)[C@H]1CC[C@H]2[C@@H]3C(=O)C[C@H]4C[C@H](O)CC[C@]4(C)[C@H]3CC[C@]12C | inactive | 90% | 
CC(=O)[C@H]1CC[C@H]2[C@@H]3CC(=O)[C@H]4C[C@H](O)CC[C@]4(C)[C@H]3CC[C@]12C | inactive | 100% | 

From ChEMBL document CHEMBL1147826, “Activity of B-nor analogues of neurosteroids on the GABA(A) receptor in primary neuronal cultures” (J Med Chem, 2006)
